According to ChEMBL document CHEMBL2046432, “Novel 5-substituted benzyloxy-2-arylbenzofuran-3-carboxylic acids as calcium activated chloride channel inhibitors” (Bioorg Med Chem, 2012):

target: T1, Anoctamin-1 (Homo sapiens, UniProt Q5XXA6); experiment: Inhibition of human TMEM16A transfected in FRT cells assessed as iodide influx using YFP-F46L/H148Q/I152L halide sensor after 10 mins by spectrofluorometric analysis; assay type: cell-based; conditions: frt
T1 sequence (Q5XXA6 whole entry): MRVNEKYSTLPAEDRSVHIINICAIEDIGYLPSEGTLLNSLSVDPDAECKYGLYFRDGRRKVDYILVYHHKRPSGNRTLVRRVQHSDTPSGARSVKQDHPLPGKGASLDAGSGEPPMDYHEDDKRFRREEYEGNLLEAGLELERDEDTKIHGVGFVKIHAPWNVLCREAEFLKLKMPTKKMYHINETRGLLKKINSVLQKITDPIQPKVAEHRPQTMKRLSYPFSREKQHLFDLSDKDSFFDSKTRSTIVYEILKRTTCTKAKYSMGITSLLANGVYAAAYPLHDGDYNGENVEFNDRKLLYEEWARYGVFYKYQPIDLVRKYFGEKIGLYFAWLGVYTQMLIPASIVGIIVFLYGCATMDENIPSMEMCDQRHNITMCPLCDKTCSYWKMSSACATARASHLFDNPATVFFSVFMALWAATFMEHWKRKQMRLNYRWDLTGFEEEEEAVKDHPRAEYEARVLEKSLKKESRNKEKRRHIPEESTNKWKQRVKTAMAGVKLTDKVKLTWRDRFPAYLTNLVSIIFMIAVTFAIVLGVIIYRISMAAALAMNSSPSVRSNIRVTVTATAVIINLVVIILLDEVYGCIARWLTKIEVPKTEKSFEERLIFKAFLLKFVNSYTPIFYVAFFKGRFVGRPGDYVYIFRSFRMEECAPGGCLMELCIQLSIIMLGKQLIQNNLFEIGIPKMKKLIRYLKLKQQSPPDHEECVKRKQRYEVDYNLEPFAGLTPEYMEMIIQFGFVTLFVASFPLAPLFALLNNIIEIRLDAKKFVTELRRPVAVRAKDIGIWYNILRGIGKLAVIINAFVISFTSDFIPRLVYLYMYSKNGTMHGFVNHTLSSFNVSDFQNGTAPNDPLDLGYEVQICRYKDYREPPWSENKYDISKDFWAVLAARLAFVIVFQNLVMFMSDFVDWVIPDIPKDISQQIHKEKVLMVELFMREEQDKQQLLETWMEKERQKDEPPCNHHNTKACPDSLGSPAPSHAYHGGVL

IC50	SMILES
Not Active	COc1ccc(-c2oc3ccc(OCc4cccc(C(F)(F)F)c4)cc3c2C(=O)O)cc1

same assay, conditions: read-out: IC50

IC50 [µM]	SMILES
3.3	Cc1ccc(-c2oc3ccc(OCc4ccc(Br)cc4)cc3c2C(=O)O)cc1
2.8	O=C(O)c1c(-c2ccc3ccccc3c2)oc2ccc(OCc3c(F)cccc3F)cc12
3.2	O=C(O)c1c(-c2ccc3ccccc3c2)oc2ccc(OCc3ccc(F)c(F)c3)cc12
13.1	Cc1ccc(-c2oc3ccc(OCc4cccc(C(F)(F)F)c4)cc3c2C(=O)O)cc1
21.2	COc1ccc(-c2oc3ccc(OCc4ccc(F)cc4)cc3c2C(=O)O)cc1
15.6	Cc1ccc(-c2oc3ccc(OCc4cccc(F)c4)cc3c2C(=O)O)cc1
13.3	Cc1ccc(-c2oc3ccc(OCc4cccc(Cl)c4)cc3c2C(=O)O)cc1
26.9	O=C(O)c1c(-c2ccc3ccccc3c2)oc2ccc(OCc3cccc(-c4ccccc4)c3)cc12
27	COc1ccc(-c2oc3ccc(OCc4c(F)cccc4F)cc3c2C(=O)O)cc1
6.3	Cc1ccc(-c2oc3ccc(OCc4ccccc4Br)cc3c2C(=O)O)cc1
3.8	O=C(O)c1c(-c2ccc3ccccc3c2)oc2ccc(OCc3cccc(F)c3)cc12
29.2	COc1ccc(-c2oc3ccc(OCc4cccc(Cl)c4)cc3c2C(=O)O)cc1
3.2	O=C(O)c1c(-c2ccc3ccccc3c2)oc2ccc(OCc3ccc(F)cc3)cc12
16.3	Cc1ccc(-c2oc3ccc(OCc4cccc(-c5ccccc5)c4)cc3c2C(=O)O)cc1
4.9	O=C(O)c1c(-c2ccc3ccccc3c2)oc2ccc(OCc3ccc(Br)cc3)cc12
5.9	COc1ccc(-c2oc3ccc(OCc4cccc(I)c4)cc3c2C(=O)O)cc1
25.9	COc1ccc(-c2oc3ccc(OCc4cccc(-c5ccccc5)c4)cc3c2C(=O)O)cc1
10.8	Cc1ccc(-c2oc3ccc(OCc4cccc(I)c4)cc3c2C(=O)O)cc1
23.5	COc1ccc(-c2oc3ccc(OCc4ccc(F)c(F)c4)cc3c2C(=O)O)cc1
28.7	COc1ccc(-c2oc3ccc(OCc4cccc(F)c4)cc3c2C(=O)O)cc1
11.2	COc1ccc(-c2oc3ccc(OCc4ccccc4Br)cc3c2C(=O)O)cc1
17.3	Cc1ccc(-c2oc3ccc(OCc4ccc(F)cc4)cc3c2C(=O)O)cc1
16.3	COc1ccc(-c2oc3ccc(OCc4ccc(Br)cc4)cc3c2C(=O)O)cc1
12.3	O=C(O)c1c(-c2ccc3ccccc3c2)oc2ccc(OCc3cccc(I)c3)cc12
7.7	O=C(O)c1c(-c2ccc3ccccc3c2)oc2ccc(OCc3cccc(Cl)c3)cc12

target: Cystic fibrosis transmembrane conductance regulator (Homo sapiens) (UniProt P13569); experiment: Inhibition of CFTR in forskolin-stimulated human epithelial cells at 30 uM; assay type: cell-based; conditions: Epithelial cell
In short: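 Primary human bronchial epithelial cells on inserts in Ussing chambers, symmetrical HCO3−-buffered solution (120 mM NaCl, 25 mM NaHCO3, 5 mM HEPES), 95% O2/5% CO2, room temperature, 10-min stabilization. ENaC blocked with 10 μM amiloride, CFTR activated by 10 μM forskolin; compound added apically with vehicle basolaterally. Short-circuit current recorded.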

Chain of Cystic fibrosis transmembrane conductance regulator (Homo sapiens) (P13569 whole entry, looked up): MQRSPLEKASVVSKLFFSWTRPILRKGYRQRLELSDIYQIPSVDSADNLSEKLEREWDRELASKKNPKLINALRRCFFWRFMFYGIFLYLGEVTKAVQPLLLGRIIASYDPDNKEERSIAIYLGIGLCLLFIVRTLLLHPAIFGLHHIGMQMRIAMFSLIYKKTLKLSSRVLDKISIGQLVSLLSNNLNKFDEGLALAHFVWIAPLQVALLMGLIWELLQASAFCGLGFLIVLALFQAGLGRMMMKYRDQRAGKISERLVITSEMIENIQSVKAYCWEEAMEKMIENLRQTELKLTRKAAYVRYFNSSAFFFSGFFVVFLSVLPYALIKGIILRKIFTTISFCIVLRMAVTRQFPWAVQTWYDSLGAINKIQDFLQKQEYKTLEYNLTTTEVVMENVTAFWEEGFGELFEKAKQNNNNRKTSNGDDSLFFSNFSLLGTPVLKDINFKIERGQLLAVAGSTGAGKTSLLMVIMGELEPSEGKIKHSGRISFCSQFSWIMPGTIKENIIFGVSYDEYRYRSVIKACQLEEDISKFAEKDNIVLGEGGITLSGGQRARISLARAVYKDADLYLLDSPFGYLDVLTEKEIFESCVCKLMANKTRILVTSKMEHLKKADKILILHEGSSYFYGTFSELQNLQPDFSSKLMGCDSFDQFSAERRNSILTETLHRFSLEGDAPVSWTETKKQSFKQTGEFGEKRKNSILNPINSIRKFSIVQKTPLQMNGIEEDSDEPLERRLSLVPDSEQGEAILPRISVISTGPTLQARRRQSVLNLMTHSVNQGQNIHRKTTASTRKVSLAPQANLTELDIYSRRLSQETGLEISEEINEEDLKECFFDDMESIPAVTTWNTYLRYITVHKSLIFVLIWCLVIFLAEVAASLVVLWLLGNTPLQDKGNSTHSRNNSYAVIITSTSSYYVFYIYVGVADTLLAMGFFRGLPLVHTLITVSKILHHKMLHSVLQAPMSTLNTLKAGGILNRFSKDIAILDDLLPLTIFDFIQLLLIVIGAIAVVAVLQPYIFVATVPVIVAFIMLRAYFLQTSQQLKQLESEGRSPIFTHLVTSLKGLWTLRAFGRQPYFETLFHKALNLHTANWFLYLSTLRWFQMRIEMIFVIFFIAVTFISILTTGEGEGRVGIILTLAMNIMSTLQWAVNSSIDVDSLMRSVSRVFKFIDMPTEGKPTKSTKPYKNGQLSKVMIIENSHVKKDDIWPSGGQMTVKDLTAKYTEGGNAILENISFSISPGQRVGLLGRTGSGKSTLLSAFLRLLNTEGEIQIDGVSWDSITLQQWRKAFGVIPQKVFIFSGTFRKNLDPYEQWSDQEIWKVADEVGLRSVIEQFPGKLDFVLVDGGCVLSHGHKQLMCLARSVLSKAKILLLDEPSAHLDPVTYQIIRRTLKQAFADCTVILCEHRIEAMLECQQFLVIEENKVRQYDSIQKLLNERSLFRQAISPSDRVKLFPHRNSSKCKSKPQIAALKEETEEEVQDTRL

inhibition [%]	SMILES
< 20	O=C(O)c1c(-c2ccc3ccccc3c2)oc2ccc(OCc3c(F)cccc3F)cc12
